Measured values from different studies.
Target: Mitogen-activated protein kinase kinase kinase 11 (MAP3K11, Homo sapiens, UniProt Q16584)

Structure (SMILES)	observed	action	technique	concentration	endpoint	value
Cc1nn(CC(F)(F)F)cc1Nc1ncc(Br)c(NCc2ccc(S(N)(=O)=O)cc2)n1	enzyme activity	inhibitor	radiometric	1 µM	remaining activity	82%
O=C(Nc1cnn(-c2csc(C(=O)NC3COC3)c2)c1)Nc1c(F)cccc1Cl	enzyme activity	inhibitor	–	5 µM	remaining activity	84.7%
O=C1NC(=O)c2cc(Nc3ccc(F)cc3)c(Nc3ccc(F)cc3)cc21	cell-free assay	–	–	0.5 µM	remaining signal	98.4%
C[C@H]1CCN(c2nccc(-c3cnn4ncccc34)n2)C1	binding	–	–	1 µM	remaining binding	93%
CCC(=O)N[C@@H]1CC[C@H](C(=O)N(C)c2ccc(-c3nc4ccccc4o3)cc2)C1	cell-free assay	–	competition with immobilised ligand	1 µM	remaining binding	100%
Cc1ccc(C(=O)NCc2ccsc2)cc1C#Cc1cn(C(C)C)c2ncnc(N)c12	enzyme activity	inhibitor	–	1 µM	activity vs control	8%
O=C(NCc1ncc(C(F)(F)F)cc1Cl)c1ccc2c(c1)C1(CCS(=O)(=O)CC1)[C@@H](C1CC1)N2S(=O)(=O)c1ccc(F)cc1	cell-free assay	–	competition with immobilised ligand	1 µM	remaining binding	100%
COc1ccc(COc2ccc(Cc3cnc(N)nc3N)cc2OC)cc1	cell-free assay	–	–	0.5 µM	remaining signal	101%
c1cc(CN2CCOCC2)cc(Nc2nccc(NCCc3cnc[nH]3)n2)c1	enzyme activity	inhibitor	radiometric	1 µM	remaining activity	82%
O=C1Nc2ccc(Cl)cc2C1=Cc1cc(Cl)c(O)c(Cl)c1	cell-free assay	–	–	0.5 µM	remaining signal	60.4%
NS(=O)(=O)c1ccc(CNc2nc(Nc3cccc(CN4CCOCC4)c3)ncc2Br)cc1	enzyme activity	inhibitor	radiometric	1 µM	remaining activity	34%
CC(C)(O)c1cncc(-c2nc3ccc(F)cc3n2C2CC2)c1	cell-free assay	–	competition with immobilised ligand	1 µM	remaining binding	100%
Cc1nn(CC(F)(F)F)cc1Nc1nccc(NCCc2cnc[nH]2)n1	enzyme activity	inhibitor	radiometric	1 µM	remaining activity	94%
CC(=O)N1CCC(c2ccc(C(=O)NC(=N)N)cc2C(F)(F)F)CC1	cell-free assay	–	competition with immobilised ligand	1 µM	remaining binding	100%
O=C(NCCCNc1nc(Nc2cccc(NC(=O)N3CCCC3)c2)ncc1I)c1cccs1	enzyme activity	inhibitor	radiometric	1 µM	remaining activity	1%
Cc1c(C(=O)O)cc(-c2ccc(C3CCNCC3)cc2)c2ccc(-c3ccc(C(F)(F)F)cc3)cc12	binding	–	competition with immobilised ligand	1 µM	remaining binding	100%
CN1CCc2cc(Nc3ncc(C4CC4)c(NCCCNC(=O)C4CCC4)n3)ccc2C1	enzyme activity	inhibitor	radiometric	1 µM	remaining activity	44%
CCOCCn1cc(C(=O)Nc2ccc(-n3nc(-c4cccnc4)cc3C(F)(F)F)cn2)ccc1=O	cell-free assay	–	competition with immobilised ligand	1 µM	remaining binding	100%
